Laboratory results reported in ChEMBL document CHEMBL1125436, “Anthracene-9,10-diones as potential anticancer agents. Synthesis, DNA-binding, and biological studies on a series of 2,6-disubstituted derivatives” (J Med Chem, 1992).

Legend:
[1] = Estimated pKa value of the compound; type: physicochemical
[2] = test system: L1210; experiment: In vitro extracellular concentration required to reduce cell population to 50% against L1210 leukemia cells; type: functional, cell-based; conditions: Mus musculus
How it was run: (§1)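 Cells seeded at ca. […] cells mL⁻¹, grown 24 h and counted to confirm log growth, then given compound (acetic acid salt or free base) in aqueous solution. Exposure 2 days for L1210 and Walker 256, 6 days for V79. Surviving cells counted; percent growth inhibition versus untreated controls; value is extracellular concentration giving 50% reduction.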

[3] = test system: Nucleic Acid; experiment: Compound was evaluated for the increase in melting temperature (delta Tm) for calf Thymus DNA on interaction with Ligand at DNAp to ligand ratio 20:1; type: functional; conditions: Bos taurus
[4] = test system: Nucleic Acid; experiment: Compound was evaluated for the increase in melting temperature (delta Tm) for calf Thymus DNA on interaction with Ligand at DNAp to ligand ratio 40:1; type: functional; conditions: Bos taurus
[5] = test system: Nucleic Acid; experiment: Increase in Melting temperature (delta Tm) for Calf thymus DNA on interaction against ligand (mole ratio of 10:1); type: functional; conditions: Bos taurus
[6] = test system: Nucleic Acid; experiment: Compound was evaluated for the increase in melting temperature (delta Tm) for calf Thymus DNA on interaction with Ligand at DNAp to ligand ratio 10:1; type: functional; conditions: Bos taurus
[7] = test system: Nucleic Acid; experiment: Increase in Melting temperature (delta Tm) for Micrococcus lysodeikticus DNA on interaction against ligand (mole ratio of 10:1); type: functional; conditions: Micrococcus luteus
How it was run: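 M. lysodeikticus DNA (28% A+T) in HNE buffer pH 7.0, dialysed and centrifuged before use; DNAP 0.10 mM with ligand 0.01 mM (10:1). A260 monitored against temperature; Tm at midpoint of normalized curve, ΔTm versus native DNA; mean of at least three determinations.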

[8] = In vitro extracellular concentration required to reduce cell population to 50% against Walker 256 (WS) carcinoma cells; type: functional, Rattus norvegicus; how it was run: as §1
[9] = test system: Nucleic Acid; experiment: Increase in Melting temperature (delta Tm) for Clostridium perfringens DNA on interaction against ligand (mole ratio of 10:1); type: functional
How it was run: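 Working DNAP 0.10 mM and ligand 0.01 mM. Absorbance at 260 nm was followed against temperature. Tm was taken at the midpoint of the normalized curve and compared with native DNA; mean of ≥3 determinations.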

[10] = In vitro extracellular concentration required to reduce cell population to 50% against Chinese hamster V79 cells; type: functional, cell-based, Cricetulus griseus; how it was run: as §1

SMILES	pKa [1]	IC50 [2] [µM]	ΔTm [3]	ΔTm [4]	ΔTm [5]	ΔTm [6]	ΔTm [7]	IC50 [8] [µM]	ΔTm [9]	IC50 [10] [µM]
O=C(CCN1CCCCC1)Nc1ccc2c(c1)C(=O)c1ccc(NC(=O)CCN3CCCCC3)cc1C2=O	10.4	0.19	7.3	3.7	> 15.3	> 15.3	> 14.5	2	> 18.9	1.7
O=C(CCN1CCC(CCO)CC1)Nc1ccc2c(c1)C(=O)c1ccc(NC(=O)CCN3CCC(CCO)CC3)cc1C2=O	10	2.3	8.3	4.3	–	> 15	–	5.5	–	3.95
O=C1c2c(O)ccc(O)c2C(=O)c2c(NCCNCCO)ccc(NCCNCCO)c21 [MITOXANTRONE]	7.4	0.002	7.4	–	> 15	> 15	> 11.7	0.01	> 26.4	–
O=C(CCN1CCCCC1CO)Nc1ccc2c(c1)C(=O)c1ccc(NC(=O)CCN3CCCCC3CO)cc1C2=O (centres undefined)	10	0.5	7.9	3.8	–	14.4	–	2.8	–	3.6
O=C(CCN(CCO)CCO)Nc1ccc2c(c1)C(=O)c1ccc(NC(=O)CCN(CCO)CCO)cc1C2=O	9	4.2	6.1	3.2	10.9	10.9	> 15.7	> 100	11.7	25.5
CCN(CC)CC(=O)Nc1ccc2c(c1)C(=O)c1ccc(NC(=O)CN(CC)CC)cc1C2=O	10	27	7.7	3.7	13.5	13.5	> 16.6	19	16.6	18
O=C(CCN1CCN(CCO)CC1)Nc1ccc2c(c1)C(=O)c1ccc(NC(=O)CCN3CCN(CCO)CC3)cc1C2=O	9.5	4.2	4.6	2.9	–	7.2	–	6.6	–	19.5
O=C(CN1CCCCC1)Nc1ccc2c(c1)C(=O)c1ccc(NC(=O)CN3CCCCC3)cc1C2=O	10	76	8.2	–	14.3	14.3	18.4	> 100	19	30
CN1CCN(CC(=O)Nc2ccc3c(c2)C(=O)c2ccc(NC(=O)CN4CCN(C)CC4)cc2C3=O)CC1	9.5	6.5	8.2	4.2	–	13.6	–	4.6	–	4.6
O=C(CCN1CCCCC1CCO)Nc1ccc2c(c1)C(=O)c1ccc(NC(=O)CCN3CCCCC3CCO)cc1C2=O (centres undefined)	10	0.28	9.2	4.1	> 15.3	> 15.3	> 14.6	3.6	> 18.5	12
CCN(CC)CCC(=O)Nc1ccc2c(c1)C(=O)c1ccc(NC(=O)CCN(CC)CC)cc1C2=O	10.8	0.34	7.7	3.7	> 15.5	> 15.5	> 18.1	2.7	> 20.5	2.9
O=C(CN1CCOCC1)Nc1ccc2c(c1)C(=O)c1ccc(NC(=O)CN3CCOCC3)cc1C2=O	7.4	> 100	0.5	0.5	–	0.5	–	> 100	–	> 100
O=C(CCN1CCOCC1)Nc1ccc2c(c1)C(=O)c1ccc(NC(=O)CCN3CCOCC3)cc1C2=O	8	0.57	3	–	–	4.9	–	4.2	–	1.6
CN1CCN(CCC(=O)Nc2ccc3c(c2)C(=O)c2ccc(NC(=O)CCN4CCN(C)CC4)cc2C3=O)CC1	9	1.7	4.4	–	–	9.2	–	3.1	–	1.8
